# Experimental data reported in ChEMBL document CHEMBL4513216, “Probing the Open Global Health Chemical Diversity Library for Multistage-Active Starting Points for Next-Generation Antimalarials” (ACS Infect Dis, 2020).
# Experiment: Toxicity liver stage against HepG2, at 10uM
# Type: cell-based
# Design: test concentration 10 uM, cell line HepG2-A16-CD81EGFP
# Settings: human, HepG2-A16-CD81EGFP cells; read-out: INHIBITION
# In short: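 Uninfected HepG2-A16-CD81EGFP cells, 3 × 10^3 per well, 1536-well, plated on prespotted compound at 10 μM final, parasite-free screening media added to match infected plates; puromycin 10 μM positive, DMSO 0.5% negative; run in parallel with 48 h PbLuc assay at 37 °C, 5% CO2; viability by CellTiter-Glo luminescence, normalized to controls.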
row,SMILES,cytotoxicity at 10 µM
1,O=C(NC[C@H]1CCCC[C@H]1O)c1cccc2[nH]c(-c3ccco3)nc12,-2.51%
2,COc1ccc(CN2CC(O)CN(C(=O)c3ccccc3)CC2=O)cc1 (stereo unspecified),0.331%
3,O=S1(=O)NCC2(CCN(c3ncc(F)cn3)CC2)COc2ccccc21,4.74%
4,CN(C)C(=O)c1cc2c(nc1NCC1CC1)CCNCC2,8.39%
5,O=C(c1ccoc1)N1CCOCC2(CCN(Cc3cccs3)C2)C1 (stereo unspecified),-2.98%
6,CCOCC1CN(C(=O)c2ccoc2C)Cc2cnn(C)c21 (stereo unspecified),-2.48%
7,CC(C)Oc1ncnc2c1CCN(c1cc(C(F)(F)F)ncn1)CC2,19%
8,CCOc1ncnc2c1CCN(c1cc(C(F)(F)F)ncn1)CC2,12.8%
9,CC1CCCN(c2ncc(C(=O)NCc3ccc(F)c(Cl)c3)c(N)n2)C1 (stereo unspecified),-2.83%
10,Cc1nsc(C(=O)N2CCc3ccccc3C2)n1,5.86%
11,CSc1[nH]nc(NC(=O)c2ccccc2)c1C#N,-9.59%
12,O=C(NCCO)C1(CC2CC(c3ccc(F)cc3)=NO2)CCOCC1 (stereo unspecified),-2.55%
13,Cc1nc(NCc2nccn2C)cc(C2COCCN2)n1 (stereo unspecified),5.32%
14,COCCC(=O)N1CCCC1c1nc(C)c2c(n1)N(C)C(=O)CC2 (stereo unspecified),-1.04%
15,CN1C[C@@H](C(=O)N2CCOCC2)[C@@]2(CCc3ccccc3C(=O)N2)C1,9.87%
16,Cc1nn(C)cc1S(=O)(=O)N(C)[C@@H]1CCC[C@@H](n2ccnc2)[C@@H]1O,-2.78%
17,Cc1cc(-c2ccc(=O)n(C3CCN(C(=O)C4CC4)CC3)n2)c(C)o1,4.79%
18,N[C@@H]1CCC[C@@H](Oc2ccc(F)cc2Oc2cccc(F)c2)[C@@H]1O,-22.2%
19,O=C(NCC1CC1)Nc1cnc2ccc(F)cc2c1O,-8.58%
20,CCn1ncc(CN2CCc3c(nc(-c4cccnc4)[nH]c3=O)C2)c1C,1.34%
21,Cc1ccc(NCC2(O)CCNCC2)cc1C,2.27%
22,CC(C)C(NC(=O)c1ccc(N2CCOCC2)nc1)c1cccs1 (stereo unspecified),-44%
23,CCCNC(=O)C[S+]([O-])Cc1csc(C2CCCCC2)n1 (stereo unspecified),-48.2%

row,SMILES,cytotoxicity at 10 µM
1,COc1ccc(N(C)C(=O)C2CN(C)CCO2)cc1Cl (stereo unspecified),-46.4%
2,CCC(O)CN1CCN(C(=O)c2cccc3c2OCC(=O)N3)CC1 (stereo unspecified),-7.55%
3,CC(C)(C)CC(NC(=O)c1nc(=O)[nH][nH]1)c1ccc(F)cc1 (stereo unspecified),-2.42%
4,COc1ccc(C(=O)NS(=O)(=O)c2ccc(CNC(C)=O)s2)cc1,1.81%
5,CCCc1noc(C[S+]([O-])CC(=O)NCc2ccccc2)n1 (stereo unspecified),-4.3%
6,CC(C(=O)NCC(C)(C)c1ccc(Br)cc1)n1cncn1 (stereo unspecified),1.73%
7,COC(=O)CC(NC(=O)CCCn1cccn1)c1ccc(Cl)cc1 (stereo unspecified),4.7%
8,CNS(=O)(=O)CC(=O)N(C1CCCC1)C1CC1,-2.78%
9,CCC(=O)NCC(CC)Oc1cccc(F)c1 (stereo unspecified),-44%
10,Clc1cccc(C(CNCc2cccnc2)N2CCOCC2)c1 (stereo unspecified),-4.45%
11,Cc1ccc(C(C)(O)CNC(=O)NCCc2ccc3c(c2)CCO3)o1 (stereo unspecified),-4.53%
12,N#Cc1cccnc1N[C@@H]1c2ccccc2C[C@@H]1O,2.28%
13,CC(C)CC(NC(=O)C1=CCCC1)C(=O)N1CCC(CO)CC1 (stereo unspecified),8.23%
14,CCN(CC(=O)Nc1cc(Cl)ccc1C)C(=O)c1ccc(=O)[nH]n1,-0.898%
15,CCC(=O)N1CCN(C(=O)Nc2cccc(N3CCOCC3)c2)CC1,-3.1%
16,N#Cc1ccc(CNC(=O)NC2CCN(c3ncccn3)CC2)cc1,11.3%
17,Cc1ccccc1-c1cc(NC(=O)NC2CCC(O)CC2)n(CCO)n1 (stereo unspecified),1.09%
18,CCOc1ncccc1NC(=O)c1ccc(C)s1,-3.89%
19,CN(C)C(=O)C1CCCN1CCCNC(=O)c1cccc2[nH]ncc12 (stereo unspecified),-1.07%
20,COc1ccc(CC(=O)N(C)C2CCN(C)C2=O)cc1F (stereo unspecified),0.0152%
21,Cc1ccc(C2CN(Cc3cnc(-c4ccccn4)s3)CCO2)o1 (stereo unspecified),2.91%
22,NC(=O)N1CCCN(Cc2cc(F)cc(Br)c2)CC1,9.91%
23,CC(C)n1nc2c(cc1=O)CN(CCOc1cccc(C#N)c1)CC2,13.6%

row,SMILES,cytotoxicity at 10 µM
1,CNS(=O)(=O)CCCN1CCCCCC1c1ccc(C)o1 (stereo unspecified),-7.58%
2,CN(C)c1cc(CNCc2ccc(N3CCOCC3)cc2)ccn1,23.3%
3,CC(C)c1nc(/C=C/c2cnn(-c3ccccc3)c2)ncc1C(=O)O,-11.3%
4,CN(C)c1ncccc1CNC(=O)NCC(c1cccs1)N(C)C (stereo unspecified),11.6%
5,CC(C)(C)[S+]([O-])CCNC(=O)c1ccc(Cl)c2cccnc12 (stereo unspecified),-44.5%
6,Cc1cc(C2CCCN2C(=O)NCc2cccc(F)c2)on1 (stereo unspecified),24.8%
7,Cc1cnn(C2CN(CC(O)c3ccc4c(c3)OCCO4)C2)c1 (stereo unspecified),21.9%
8,CCS(=O)(=O)N1CCc2c(COC)cncc2C1,-99%
9,CC(=O)N1CCc2[nH]nc(C(=O)N3CC=CC3)c2C1,-108%
10,O=C([C@H]1CCCO1)N1CCc2ncc(CN3CCOCC3)n2CC1,-72.3%
11,CN1CCN(Cc2cnc3n2CCN(C(=O)N2CCCC2)C3)CC1,-72.3%
12,O=C(CO)N1CCCC2(CCN(c3ccsc3)C2=O)C1 (stereo unspecified),-66.8%
13,Cc1ncsc1CN1CC[C@H]2C(=O)N(c3ccccc3)CCO[C@H]2C1,1.26%
14,O=C(Nc1ccc(-c2cnc(NCCO)nc2)cc1)[C@@H]1CCCCN1,-5.08%
15,O=c1c2ccc(Cl)cc2ncn1CCCN1CCCCC1CO (stereo unspecified),-2.4%
16,COC(C)(C)C(=O)N[C@H]1CN(c2ncccc2C(N)=O)C[C@@H]1C(C)C,6.66%
17,CN1CC[C@H]2CN(C(=O)c3csc(Cc4ccccc4)n3)C[C@H]21,-2.45%
18,Cn1ncc2c(N3CCC(CCO)CC3)nc(C(C)(C)C)nc21,14.6%
19,CC(C)Cc1ncc2c(n1)CN(c1nccc(N(C)C)n1)C2,-6.1%
20,CC(=O)Nc1ccc(CN2CCc3[nH]cnc3C2c2ccc(C)o2)cc1 (stereo unspecified),4.93%
21,O=C(CCn1ccc(=O)[nH]c1=O)N1CCC(OCc2cccnc2)CC1,-15.7%
22,CCn1nc(CC(C)C)cc1C(=O)N1CCCOC(CN2CCCC2)C1 (stereo unspecified),-7.66%
23,CC(C)N(C)S(=O)(=O)c1ccc2c(c1)CCN(C(=O)c1cccnn1)C2,-1.22%

row,SMILES,cytotoxicity at 10 µM
1,CN1CCN([C@@H]2CCN(Cc3cccc(-n4cccn4)c3)C[C@H]2O)CC1,8.42%
2,Cc1ccccc1CS(=O)(=O)NCCCN1CCCC1,-7.49%
3,COc1cc(C(N)=O)c(N(C)S(C)(=O)=O)cc1OC,-7.39%
4,N#Cc1c(SCCN2CCCCC2)sc2c(O)cc(O)nc12,-13.1%
5,CNC(=O)COc1ccc(CNc2cncc(-n3cccn3)n2)cc1,-0.906%
6,CN(Cc1ccsc1)C(=O)c1cccc(S(=O)(=O)NCC2CCCO2)c1 (stereo unspecified),-13.8%
7,CC1CN(Cc2cc(C#N)ccc2F)CCN1Cc1nccn1C (stereo unspecified),-6.33%
8,Cc1noc(C)c1CN(C)C(=O)NC1CCOCC1,-14.8%
9,CN1CCCC1CNC(=O)CCOc1ccc(Br)cc1 (stereo unspecified),-16.9%
10,CCn1cnnc1CNC(=O)N1CCC(OCc2ccccc2)CC1,-5.26%
11,CCn1cnnc1CNC(=O)N1CCN(CCc2ccccc2)CC1,-8.14%
12,CCC1CN(CC(=O)Nc2cc(C)nn2C)CCO1 (stereo unspecified),1.14%
13,CCOc1ccc(CC(CNC(=O)c2sccc2C)C(N)=O)cc1 (stereo unspecified),-4.18%
14,COc1ccccc1CCNC(=O)N1CCCC(c2nncn2C)C1 (stereo unspecified),-25.4%
15,O=C(c1ccc2c(c1)COC2)N1CCC(Nc2ccccc2)CC1,-7.54%
16,Clc1cc(CN2CCCC2Cn2cncn2)c2ncccc2c1 (stereo unspecified),1.28%
17,Clc1ccc2cccnc2c1CN1CCCC(Cn2cncn2)C1 (stereo unspecified),8.38%
18,CC(C(=O)N1CCC(Nc2cccnn2)CC1)n1ccnc1 (stereo unspecified),-9.44%
19,CC(C)N(Cc1cccc(F)c1)Cc1nc2c(cnn2C)c(=O)[nH]1,-10.5%
20,O=C(c1ccc2c(c1)COC2)N1CCN(CC2CC2)CC1,-7.18%
21,N#Cc1ccc(OCCCN2CCc3cncnc3C2)cc1,-10%
22,Cc1csc(N2CCN(C(=O)CCc3ccccn3)CC2)n1,-4.27%
23,Cc1cc(C)n(CC2CCCN2C(=O)Cc2c(C)noc2C)n1 (stereo unspecified),-4.05%

row,SMILES,cytotoxicity at 10 µM
1,Cc1cc(N2CCC(NC(=O)C3CC3)CC2)nc(-c2ccncc2)n1,-3.71%
2,Cc1nn(C)c(C)c1CCn1cncc1-c1ccc2c(c1)CC(C)N2C (stereo unspecified),-0.168%
3,Cc1nc(Nc2cnccn2)cc(C2CCN(CCO)C2)n1 (stereo unspecified),0.636%
4,CCN1CCOCC12CCN(C(=O)Cc1cccs1)CC2,6.22%
5,Cn1nc(C2CCN(C(=O)CN3CCCCC3)CC2)c2cccnc21,-30.1%
6,Cc1cc2c(=O)n3c(nc2s1)CCN(Cc1cnc(C)n1C)CC3,-7.73%
7,COCCn1cc2c(n1)C(CNCc1ccsc1)OCC2 (stereo unspecified),3.89%
8,CN1CCN([C@@H]2CN(C(=O)Cc3ccsc3)[C@@H]3CCCO[C@H]23)CC1,2.87%
9,OCCOCc1n[nH]c2c1CN(Cc1ccco1)C2,6.71%
10,CCc1ncc(CN[C@@H]2CCCN(C(C)=O)[C@H]2c2ccc(C)s2)cn1,-26.2%
11,Cc1cccc(CN2C[C@@H]3CN(Cc4ccoc4)CCO[C@@H]3C2)n1,6.53%
12,c1cnc(N2CCCC(NCc3cccc4c3OCCO4)C2)nc1 (stereo unspecified),-8.18%
13,O=C(C1CN(CC2CCOCC2)CC12CCOCC2)N1CCOCC1 (stereo unspecified),7.49%
14,O=C1CC2(CCN(Cc3cccnc3)C2)CN1c1ccc2c(c1)OCO2 (stereo unspecified),-70.2%
15,O=S(=O)(C1CC1)N1CCC2(CC1)CN(Cc1nccs1)CCO2,8.1%
16,O[C@@H]1CCN(CC2CCOC2)[C@H]1Cc1cccnc1 (stereo partly specified),-8.56%
17,Cn1cc(N2CC3(CCN(Cc4cccnc4)CC3)OCC2=O)cn1,-79.3%
18,CN(C)CCNCCC(Cc1ccccc1)C1CCOC(C)(C)C1 (stereo unspecified),1.51%
19,COc1ccc(CCNC(=O)C2CCC(Cn3cnnn3)CC2)cc1 (stereo unspecified),10.2%
